This is an account of results in ChEMBL document CHEMBL4513216, “Probing the Open Global Health Chemical Diversity Library for Multistage-Active Starting Points for Next-Generation Antimalarials” (ACS Infect Dis, 2020).

This data set is described as follows: Toxicity liver stage against HepG2, at 10uM. Further details: test concentration 10 uM, cell line HepG2-A16-CD81EGFP. The class given is cell-based. Particulars: human, HepG2-A16-CD81EGFP cells; read-out: INHIBITION
Summed up: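 Uninfected HepG2-A16-CD81EGFP cells, 3 × 10^3 per well, 1536-well, plated on prespotted compound at 10 μM final, parasite-free screening media added to match infected plates; puromycin 10 μM positive, DMSO 0.5% negative; run in parallel with 48 h PbLuc assay at 37 °C, 5% CO2; viability by CellTiter-Glo luminescence, normalized to controls.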
In the case of `COCCn1cnc2ccc(NC(=O)c3c(C)noc3C)cc2c1=O`, the cytotoxicity at 10 µM is 4.13%.

In the case of `O=C(Nc1cc(C(F)(F)F)ccc1Cl)c1ccc(N2CCCC2)nn1`, the cytotoxicity at 10 µM was -4.43%.

Turning to `O=S(=O)(c1cccs1)N1CCC(c2nc(-c3cccs3)no2)CC1`, the cytotoxicity at 10 µM came to 6.14%.

For `CC(C)(C)NC(=O)NCc1cnn2ccccc12`, the cytotoxicity at 10 µM was -11.9%.

Take `CC(=O)N1CCC(c2nn(C)c(=O)n2-c2ccccc2)CC1`: the cytotoxicity at 10 µM is -2.05%.

On to `Cc1cccc(CN2CC3(CCN(C(=O)C4CC4)CC3)OCC2=O)n1`, for which the cytotoxicity at 10 µM was -4.67%.

`Cc1noc(C2CCN(C(=O)C3CCCO3)CC2)n1` (configuration not stated): the cytotoxicity at 10 µM was 3.95%.

With `CC(C)(C)c1nc(CN(Cc2ccccc2F)C2CCCCC2)no1`, the cytotoxicity at 10 µM is -2.65%.

With `COc1ccc(C(C)NCc2scnc2C)cc1Cn1cccn1` (configuration not stated), the cytotoxicity at 10 µM is -3.53%.

Take `Cc1nc(Cn2cncc(Br)c2=O)no1`: the cytotoxicity at 10 µM is -12.2%.

Take `Oc1cccc(CNCC2CCCO2)c1` (configuration not stated): the cytotoxicity at 10 µM was -1.37%.

Regarding `CCN(C)Cc1cccc(CNC(=O)CSCc2ccncc2)c1`, the cytotoxicity at 10 µM is 4.31%.

Turning to `CCc1nnc2n1CCN(c1nc3ccccc3o1)C2`, the cytotoxicity at 10 µM was 2.11%.

Regarding `O=c1n(CCNCc2ccc(-c3ccccc3)cc2)nc2ccccn12`, the cytotoxicity at 10 µM worked out at 0.932%.

In the case of `Cc1cnn(CCNCc2c(C(C)C)nn(C)c2Cl)c1`, the cytotoxicity at 10 µM was -14%.

As to `O=C(Cn1cc(C2CC2)nn1)N(Cc1cccs1)CC1CCCO1` (configuration not stated), the cytotoxicity at 10 µM was -4.58%.

Turning to `CCC(NCCn1cc(C)cn1)C(=O)Nc1cc(C)on1` (configuration not stated), the cytotoxicity at 10 µM came to 4.52%.

On to `O=C(c1cccnc1)N1CCSCC1`, for which the cytotoxicity at 10 µM is -15.1%.

Turning to `O=c1oc(-c2cccs2)nn1CC(O)c1ccccc1F` (configuration not stated), the cytotoxicity at 10 µM was -14.7%.

On to `CC(C)c1ccc(C2(C(=O)NCCS(N)(=O)=O)CCC2)cc1`, for which the cytotoxicity at 10 µM is -2%.

As for `CCc1csc(C2CCCN(C(=O)c3ccc4c(c3)OCO4)C2)n1` (configuration not stated), the cytotoxicity at 10 µM was determined as 1.71%.

Regarding `CC(C)c1ncncc1C(=O)NCCN1CCCCCC1`, the cytotoxicity at 10 µM is 5.15%.

As to `O=C(c1ccncc1)N(CCO)Cc1cc(Br)ccc1F`, the cytotoxicity at 10 µM was found to be 10.2%.

In the case of `COCc1cccc(NC(=O)NCc2ncc(C)c(OC)c2C)c1`, the cytotoxicity at 10 µM is -1.21%.

As to `CC(O)(CNC(=O)c1cccnc1-n1cccn1)c1cccs1` (configuration not stated), the cytotoxicity at 10 µM came to 7.9%.

Take `Cc1nc(CN2CCCN(Cc3nc4c(F)cccc4[nH]3)CC2)no1`: the cytotoxicity at 10 µM was found to be 0.601%.

For `CN(C)c1ncccc1CNCc1ccc(N2CCOCC2)cc1`, the cytotoxicity at 10 µM is 5.95%.

As to `Cc1nnc(CN2CCCC2c2cccc(Br)c2)o1` (configuration not stated), the cytotoxicity at 10 µM is -3.51%.

With `Cc1cc2c(cc1NC(=O)NC(C)(C)C)OCO2`, the cytotoxicity at 10 µM was -1.47%.

`CC1CCN(CC(O)CNc2ccc(Cl)cn2)CC1` (configuration not stated): the cytotoxicity at 10 µM stood at 17.2%.

In the case of `O=S(=O)(Nc1nccs1)c1cc(Cl)cc2c1OCC2`, the cytotoxicity at 10 µM is -2.19%.

As to `CCc1cc(CNC(=O)N2Cc3ccccc3N(C)CC2C)[nH]n1` (configuration not stated), the cytotoxicity at 10 µM came to 16.3%.

Consider `Cc1cc(=O)n2nc(Oc3cccc(I)c3)sc2n1`, for which the cytotoxicity at 10 µM came out at 3.63%.

`CN1CCOC(C(=O)N2CCC3(CCCC3)CC2)C1` (configuration not stated): the cytotoxicity at 10 µM was -1.52%.

Regarding `CCC(C#N)NC(=O)c1ccc(Oc2cccnc2)cc1` (configuration not stated), the cytotoxicity at 10 µM was -5.82%.

Regarding `Cc1cnn(Cc2cc(F)ccc2F)c1NC(=O)NC1CC1`, the cytotoxicity at 10 µM was determined as 16.9%.

Take `CC(CNC(=O)c1ccc(F)cc1Cl)N1CCCC1` (configuration not stated): the cytotoxicity at 10 µM amounted to 14.4%.

`CCc1nc(CN2CCCN(Cc3cnn(C)c3)CC2)no1`: the cytotoxicity at 10 µM is -2%.

`Cc1ncoc1C(=O)N1CC[C@@]2(C[C@H](NS(C)(=O)=O)CCO2)C1`: the cytotoxicity at 10 µM was -73%.

As to `CCS(=O)(=O)NC1CCc2c(ccc(=O)n2CC2CC2)C1` (configuration not stated), the cytotoxicity at 10 µM is -67.2%.

Consider `CC(C)NC(=O)C1CN(C(=O)NCc2ccccc2)CC12CCOCC2` (configuration not stated), for which the cytotoxicity at 10 µM is -84.6%.

With `CCOCC1CN(Cc2cnn(C)c2)Cc2cnn(C)c21` (configuration not stated), the cytotoxicity at 10 µM is -89.6%.

Turning to `O=C(C1CCOCC1)N1CC[C@@H](N2CCOCC2)[C@@H]1Cc1ccccc1`, the cytotoxicity at 10 µM was -77.2%.

Regarding `Cc1noc(C)c1C(=O)N1C[C@@H]2CN(Cc3cccnc3)CCO[C@@H]2C1`, the cytotoxicity at 10 µM turned out to be 5.75%.

As to `CC(=O)N1CC[C@H]2OCC[C@@H](C(=O)NCc3ccco3)[C@H]2C1`, the cytotoxicity at 10 µM was -81.5%.

In the case of `CCNC(=O)Cc1ccc(-c2cccc3c2CCNC3)cc1`, the cytotoxicity at 10 µM came to 13.6%.

For `CCc1nc(C)c(C2CC(=O)Nc3c2c(C(C)(C)C)nn3C)[nH]1` (configuration not stated), the cytotoxicity at 10 µM turned out to be 2.63%.

In the case of `COCC[C@]1(O)CCN(Cc2nc(C(C)C)cs2)C[C@H]1C`, the cytotoxicity at 10 µM is -6.26%.

In the case of `CC(C)(C)c1cc(CN2CCOCC(O)C2)n[nH]1` (configuration not stated), the cytotoxicity at 10 µM was -3.89%.

As to `CCNc1ncc(C(=O)NCc2csc(C)n2)cn1`, the cytotoxicity at 10 µM amounted to 12.5%.

As for `Cc1ccc(NC2CCCN(CCCc3ccccc3)C2)nn1` (configuration not stated), the cytotoxicity at 10 µM is -2.81%.

Regarding `Cc1ccc2nc(C(=O)N3CC(n4nc(C)cc4C)C3)cn2c1`, the cytotoxicity at 10 µM came out at 5.53%.

On to `Cc1ccc(-c2nnc(CN3CC[C@H](CO)[C@@H](O)C3)o2)n1C`, for which the cytotoxicity at 10 µM is -4.39%.

Regarding `COCCN(C)C[C@H]1C[C@@H](CO)CN(C(=O)c2ccn(C)c(=O)c2)C1`, the cytotoxicity at 10 µM was 2.14%.

`CCC1CN(Cc2nc(C(C)C)no2)CCC(=O)N1Cc1ccccc1` (configuration not stated): the cytotoxicity at 10 µM was found to be 5.08%.

Turning to `Nc1cc(-c2cc(O)cc(C(=O)O)c2)c2cc[nH]c2n1`, the cytotoxicity at 10 µM was 6.77%.

Consider `Cc1cc2[nH]c(CN3CCOC(c4ccc(Cl)cc4)C3)cc(=O)n2n1` (configuration not stated), for which the cytotoxicity at 10 µM stood at 1.91%.

`Cc1ccc(OC2CCN(C(=O)Cc3c(C)[nH]c(=O)[nH]c3=O)CC2)cc1`: the cytotoxicity at 10 µM worked out at 6.45%.

Consider `Cn1cc(CN2CCC(CCC(=O)NC3CC3)CC2)cn1`, for which the cytotoxicity at 10 µM is 9.27%.

Regarding `CCc1oc(C(=O)N(C)Cc2nonc2C)cc1CN(CC)CC`, the cytotoxicity at 10 µM was -10.3%.

For `COCCn1ccnc1C1CCCN(C(=O)c2ccncc2F)C1` (configuration not stated), the cytotoxicity at 10 µM was 0.0773%.

With `Cc1ccc2nc(N3CCN(CC(=O)NC(C)C)CC3)cc(C)c2c1`, the cytotoxicity at 10 µM is -14.7%.

Turning to `CCN(Cc1cccc(C(=O)Nc2cn(C)nn2)c1)[C@H]1COC[C@@H]1O`, the cytotoxicity at 10 µM was -2.77%.

As for `CN(C)CCCn1ccnc1C1CCCN(c2cc(N)ncn2)C1` (configuration not stated), the cytotoxicity at 10 µM was -2.1%.

For the compound `O=C(c1ccc[nH]1)N1CCC2(CC1)C(=O)Nc1ccccc12`, the cytotoxicity at 10 µM amounted to 2.09%.

Consider `CC(C)n1ccnc1C1CCN(C(=O)c2ccccc2)CC1`, for which the cytotoxicity at 10 µM was -10.9%.

Regarding `Fc1ccc(CN2CCC(c3n[nH]c4nccnc34)CC2)cc1F`, the cytotoxicity at 10 µM was -11.8%.

Take `COc1ccc(S(=O)(=O)NC(=O)COc2ccc3c(c2)CCC3)cc1`: the cytotoxicity at 10 µM was -6.72%.

Turning to `CCOc1ccc(Cl)c(C(=O)NCCS(N)(=O)=O)n1`, the cytotoxicity at 10 µM was -8.72%.

For the compound `Cc1cnn(CC2CN(Cc3nc(C)c4ccccc4n3)CCO2)c1` (configuration not stated), the cytotoxicity at 10 µM was -35.6%.

Turning to `CCc1nncn1CCNC(=O)N1CCN(Cc2ccccc2)CC1`, the cytotoxicity at 10 µM came out at 3.84%.

Turning to `Cc1ocnc1C(=O)N1CCCN(Cc2cscn2)CC1`, the cytotoxicity at 10 µM is -7.22%.

In the case of `CCc1nccn1C1CCCN(C(=O)c2ccc3[nH]c(=O)[nH]c3c2)C1` (configuration not stated), the cytotoxicity at 10 µM was -3.71%.

On to `Cc1cccc(-n2c(C)cc(C(=O)N3CCn4c(C)nnc4C3)c2C)c1`, for which the cytotoxicity at 10 µM is -4.86%.

As to `O=C(NCCN1CCCCC1)c1scnc1Cl`, the cytotoxicity at 10 µM is -7.69%.

Turning to `CC(C(=O)N1CCCN(c2ncccc2C#N)CC1)n1cccn1` (configuration not stated), the cytotoxicity at 10 µM is -4.3%.

On to `Cc1csc(N2CCCN(C(=O)C(C)n3ccnc3)CC2)n1` (configuration not stated), for which the cytotoxicity at 10 µM is -9.46%.

Regarding `Cc1ccc(N(C)C2CCN(C(=O)CCc3ccco3)CC2)nn1`, the cytotoxicity at 10 µM was -7%.

As for `O=C(NCC1CCOC1)c1ccc(OCC(F)(F)F)nc1` (configuration not stated), the cytotoxicity at 10 µM is -5.64%.

As to `CN(CC1COc2ccccc2O1)C(=O)NCCCn1cncn1` (configuration not stated), the cytotoxicity at 10 µM is -0.884%.

With `Cc1nn(C)c(N2CCOCC2)c1CNC1CCc2ccccc2C1` (configuration not stated), the cytotoxicity at 10 µM is -11.4%.

Turning to `COc1ccc(NC(=O)c2ccc(-n3ncc(C#N)c3N)cc2)cn1`, the cytotoxicity at 10 µM was -5.77%.

For `CCNc1cc2c(nn1)CCN(C(=O)c1cc3nc(C)ccc3o1)C2`, the cytotoxicity at 10 µM was -3.85%.

Consider `NC(=O)c1csc(C(=O)N2CCCC(n3ccnc3)C2)c1` (configuration not stated), for which the cytotoxicity at 10 µM is -2.07%.

Regarding `Cc1nc(Cc2ccc(F)cc2)cc(C2COCCN2)n1` (configuration not stated), the cytotoxicity at 10 µM came out at 3.44%.

As to `COc1ccc(CC(=O)N2C[C@@H]3COC[C@]3(CN(C)C)C2)cc1`, the cytotoxicity at 10 µM was -3.01%.

In the case of `CNC(=O)CN1CCOCC12CCN(C(=O)c1ccccc1)CC2`, the cytotoxicity at 10 µM was -82.2%.

Take `CO[C@@H]1CCN(Cc2c(C)noc2C)[C@@H]2CN(Cc3ccco3)C[C@@H]21`: the cytotoxicity at 10 µM stood at 8.64%.

Consider `O=C(c1ccccn1)N1CCCC2(CCN(c3ccsc3)C2=O)C1` (configuration not stated), for which the cytotoxicity at 10 µM was -136%.

For `COCC1CN(C(=O)Cc2cccc(F)c2)Cc2ccnn2C1` (configuration not stated), the cytotoxicity at 10 µM was -73%.

With `CCC1=N[C@@]2(CC[C@@H]3CN(Cc4ccc(Cl)cc4)C[C@@H]32)C(=O)N1`, the cytotoxicity at 10 µM was found to be 3.6%.

On to `c1cnc2c(c1)cc([C@H]1CCCO1)n2CCN1CCCCC1`, for which the cytotoxicity at 10 µM worked out at 4.99%.

Consider `Cn1cc(CN2CCC[C@]3(C[C@@H](Oc4ncccc4F)CO3)C2)cn1`, for which the cytotoxicity at 10 µM is 9.66%.

In the case of `COc1c(CNCc2cccc(CN(C)C)c2)c(C)nn1C`, the cytotoxicity at 10 µM was -9.95%.

`COc1c(CNC2CCc3cc(F)ccc32)c(C)nn1C` (configuration not stated): the cytotoxicity at 10 µM was -8.11%.

For the compound `CC(C)N1CCOCC2(CCCN(C(=O)CCc3cccnc3)C2)C1` (configuration not stated), the cytotoxicity at 10 µM worked out at 2.66%.

`CN1C(=O)[C@@H]2CC[C@H]1CN(C(=O)c1csc(Cc3ccccc3)n1)C2`: the cytotoxicity at 10 µM is 3.75%.
